Assay results: ChEMBL document CHEMBL4346667 (Eur J Med Chem, 2019)
The source made the active and inactive calls. The rule behind the calls is not given here.

Legend:
Assay type in all cases: functional
MCF7 [1] = assay: Induction of apoptosis in human MCF7 cells assessed as necrotic cells at 1 uM after 6 hrs by Annexin V-FITC/propidium iodide staining-based flow cytometric analysis (reference value: 0.5%)
MCF7 [2] = assay: Induction of apoptosis in human MCF7 cells assessed as early apoptotic cells at 10 uM after 24 hrs by Annexin V-FITC/propidium iodide staining-based flow cytometric analysis (reference value: 2.1%)
How it was run: (§1)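 Log-phase cells seeded in 6-well plates and treated after adhesion; incubated in cycles of 6 h on/6 h off up to 48 h. Collected after PBS washes and trypsin, resuspended in Ca2+-enriched binding buffer. Stained with annexin V (1 µg/mL) plus PI (0.5 µg/mL) 15 min in the dark at room temperature. 10,000 events, FL1 vs FL2. At least three repeats.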

MCF7 [3] = assay: Induction of apoptosis in human MCF7 cells assessed as late apoptotic cells at 5 uM after 24 hrs by Annexin V-FITC/propidium iodide staining-based flow cytometric analysis (reference value: 5.6%); how it was run: as §1
MCF7 [4] = assay: Induction of apoptosis in human MCF7 cells assessed as early apoptotic cells at 5 uM after 48 hrs by Annexin V-FITC/propidium iodide staining-based flow cytometric analysis (reference value: 9.1%); how it was run: as §1
MCF7 [5] = assay: Induction of apoptosis in human MCF7 cells assessed as viable cells at 1 uM after 24 hrs by Annexin V-FITC/propidium iodide staining-based flow cytometric analysis (reference value: 92.1%); settings: MCF7, 24 h, read-out: Activity
MCF7 [6] = assay: Antitumor activity against human MCF7 cells xenografted in BALB/c nude mouse assessed as inhibition of tumor growth at 40 mg/kg administered for a week
How it was run: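 Male BALB/c nude mice, 4 weeks old, 15-20 g. Log-phase MCF-7 cells in DMEM, 0.1 mL of 1×10^6 cells/mL, injected subcutaneously into the hind leg. Calipers twice weekly; at about 90 mm3, groups of 5. Vehicle was isotonic saline plus 0.005% DMSO. Injected at 40 mg/kg for a week; tumour volume recorded daily.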

MCF7 [7] = assay: Induction of apoptosis in human MCF7 cells assessed as necrotic cells at 5 uM after 24 hrs by Annexin V-FITC/propidium iodide staining-based flow cytometric analysis (reference value: 0.2%)
MCF7 [8] = assay: Induction of apoptosis in human MCF7 cells assessed as early apoptotic cells at 5 uM after 6 hrs by Annexin V-FITC/propidium iodide staining-based flow cytometric analysis (reference value: 2%); how it was run: as §1
MCF7 [9] = assay: Induction of apoptosis in human MCF7 cells assessed as late apoptotic cells at 25 uM after 48 hrs by Annexin V-FITC/propidium iodide staining-based flow cytometric analysis (reference value: 2.8%); how it was run: as §1
MCF7 [10] = assay: Induction of apoptosis in human MCF7 cells assessed as necrotic cells at 10 uM after 6 hrs by Annexin V-FITC/propidium iodide staining-based flow cytometric analysis (reference value: 0.5%)
MCF7 [11] = assay: Induction of apoptosis in human MCF7 cells assessed as necrotic cells at 5 uM after 6 hrs by Annexin V-FITC/propidium iodide staining-based flow cytometric analysis (reference value: 0.5%)
MCF7 [12] = assay: Induction of apoptosis in human MCF7 cells assessed as early apoptotic cells at 10 uM after 48 hrs by Annexin V-FITC/propidium iodide staining-based flow cytometric analysis (reference value: 9.1%); how it was run: as §1
MCF7 [13] = assay: Induction of apoptosis in human MCF7 cells assessed as late apoptotic cells at 5 uM after 6 hrs by Annexin V-FITC/propidium iodide staining-based flow cytometric analysis (reference value: 4.7%); how it was run: as §1
MCF7 [14] = assay: Induction of apoptosis in human MCF7 cells assessed as viable cells at 5 uM after 24 hrs by Annexin V-FITC/propidium iodide staining-based flow cytometric analysis (reference value: 92.1%); settings: MCF7, 24 h, read-out: Activity
MCF7 [15] = assay: Induction of apoptosis in human MCF7 cells assessed as late apoptotic cells at 5 uM after 48 hrs by Annexin V-FITC/propidium iodide staining-based flow cytometric analysis (reference value: 2.8%); how it was run: as §1
MCF7 [16] = assay: Induction of apoptosis in human MCF7 cells assessed as late apoptotic cells at 10 uM after 48 hrs by Annexin V-FITC/propidium iodide staining-based flow cytometric analysis (reference value: 2.8%); how it was run: as §1
MCF7 [17] = assay: Induction of apoptosis in human MCF7 cells assessed as viable cells at 50 uM after 48 hrs by Annexin V-FITC/propidium iodide staining-based flow cytometric analysis (reference value: 87.9%); settings: MCF7, 48 h, read-out: Activity
MCF7 [18] = assay: Induction of apoptosis in human MCF7 cells assessed as late apoptotic cells at 10 uM after 24 hrs by Annexin V-FITC/propidium iodide staining-based flow cytometric analysis (reference value: 5.6%); how it was run: as §1
MCF7 [19] = assay: Induction of apoptosis in human MCF7 cells assessed as viable cells at 10 uM after 48 hrs by Annexin V-FITC/propidium iodide staining-based flow cytometric analysis (reference value: 87.9%); settings: MCF7, 48 h, read-out: Activity
MCF7 [20] = assay: Induction of apoptosis in human MCF7 cells assessed as late apoptotic cells at 1 uM after 48 hrs by Annexin V-FITC/propidium iodide staining-based flow cytometric analysis (reference value: 2.8%); how it was run: as §1
MCF7 [21] = assay: Induction of apoptosis in human MCF7 cells assessed as early apoptotic cells at 1 uM after 6 hrs by Annexin V-FITC/propidium iodide staining-based flow cytometric analysis (reference value: 2%); how it was run: as §1
MCF7 [22] = assay: Induction of apoptosis in human MCF7 cells assessed as necrotic cells at 25 uM after 24 hrs by Annexin V-FITC/propidium iodide staining-based flow cytometric analysis (reference value: 0.1%)
MCF7 [23] = assay: Induction of apoptosis in human MCF7 cells assessed as late apoptotic cells at 10 uM after 6 hrs by Annexin V-FITC/propidium iodide staining-based flow cytometric analysis (reference value: 4.7%); how it was run: as §1
MCF7 [24] = assay: Cell cycle arrest in human MCF7 cells assessed as accumulation of cells at G2/M phase at 10 uM up to 48 hrs by propidium iodide double staining based flow cytometric analysis
MCF7 [25] = assay: Induction of apoptosis in human MCF7 cells assessed as viable cells at 1 uM after 6 hrs by Annexin V-FITC/propidium iodide staining-based flow cytometric analysis (reference value: 92.8%); settings: MCF7, 6 h, read-out: Activity
MCF7 [26] = assay: Induction of apoptosis in human MCF7 cells assessed as necrotic cells at 50 uM after 24 hrs by Annexin V-FITC/propidium iodide staining-based flow cytometric analysis (reference value: 0.2%)
MCF7 [27] = assay: Induction of apoptosis in human MCF7 cells assessed as viable cells at 10 uM after 6 hrs by Annexin V-FITC/propidium iodide staining-based flow cytometric analysis (reference value: 92.8%); settings: MCF7, 6 h, read-out: Activity
MCF7 [28] = assay: Induction of apoptosis in human MCF7 cells assessed as viable cells at 5 uM after 48 hrs by Annexin V-FITC/propidium iodide staining-based flow cytometric analysis (reference value: 87.9%); settings: MCF7, 48 h, read-out: Activity
MCF7 [29] = assay: Induction of apoptosis in human MCF7 cells assessed as necrotic cells at 5 uM after 24 hrs by Annexin V-FITC/propidium iodide staining-based flow cytometric analysis (reference value: 0.1%)
MCF7 [30] = assay: Induction of apoptosis in human MCF7 cells assessed as viable cells at 50 uM after 6 hrs by Annexin V-FITC/propidium iodide staining-based flow cytometric analysis (reference value: 92.8%); settings: MCF7, 6 h, read-out: Activity

COc1cc([C@@H]2c3cc4c(cc3[C@@H](O[C@@H]3O[C@@H]5CO[C@@H](C)O[C@H]5[C@H](O)[C@H]3O)[C@H]3COC(=O)[C@H]23)OCO4)cc(OC)c1O [ETOPOSIDE]
Activity (MCF7 [1]): 0.5%
Activity (MCF7 [2]): 13.8%
Activity (MCF7 [3]): 8.4%
Activity (MCF7 [4]): 62.1%
viability at 1 µM (MCF7 [5]): 90.7%
inhibition in vivo at 40 mg/kg (MCF7 [6]): 43.2%
Activity (MCF7 [7]): 0.6%
Activity (MCF7 [8]): 2%
Activity (MCF7 [9]): 19.7%
Activity (MCF7 [10]): 1%
Activity (MCF7 [11]): 0.6%
Activity (MCF7 [12]): 60.5%
Activity (MCF7 [13]): 7.6%
viability at 5 µM (MCF7 [14]): 84.2%
Activity (MCF7 [15]): 15.1%
Activity (MCF7 [16]): 17.5%
viability at 50 µM (MCF7 [17]): 29.8%
Activity (MCF7 [18]): 11.5%
viability at 10 µM (MCF7 [19]): 20.7%
Activity (MCF7 [20]): 6%
Activity (MCF7 [21]): 1.6%
Activity (MCF7 [22]): 1.6%
Activity (MCF7 [23]): 9.1%
Activity (MCF7 [24]): Active
viability at 1 µM (MCF7 [25]): 90.8%
Activity (MCF7 [26]): 1%
viability at 10 µM (MCF7 [27]): 87.7%
viability at 5 µM (MCF7 [28]): 21.7%
Activity (MCF7 [29]): 1.2%
viability at 50 µM (MCF7 [30]): 91.6%
